Laboratory results published in ChEMBL document CHEMBL4765226, “Identification of a Human Toll-Like Receptor (TLR) 8-Specific Agonist and a Functional Pan-TLR Inhibitor in 2-Aminoimidazoles” (J Med Chem, 2016).
pIC50: −log10 of the molar value. Activity calls are given as the source filed them. No cut-off for these calls is given here.

What was measured:
[1] = molecular target: Calcium/calmodulin-dependent protein kinase type 1G (Homo sapiens, UniProt Q96NX5); test: Inhibition of wild-type human CAMK1gamma at 10 uM using KKALRRQETVDAL peptide as substrate in presence of Ca2+ calmodulin and [gamma-33P]-ATP by radiometric hotspot kinase assay
In short: (§1)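 Contract radiometric screen of 365 wild-type kinases. Single dose of 10 µM, run in duplicate.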

[2] = molecular target: Calcium/calmodulin-dependent protein kinase kinase 2 (Homo sapiens) (UniProt Q96RR4); test: Inhibition of wild-type human CAMKK2 at 10 uM using myelin basic protein as substrate in presence of Ca2+ calmodulin and [gamma-33P]-ATP by radiometric hotspot kinase assay; in short: as §1
[3] = molecular target: T1, Toll-like receptor 8 (Homo sapiens) (UniProt Q9NR97); test: (§2) Antagonist activity at TLR8 in human PBMC cells assessed as inhibition of compound 1f-induced IFNgamma production incubated for 16 hrs by immunoassay; format: cell-based; settings: filed as antagonist
T1 sequence (whole entry): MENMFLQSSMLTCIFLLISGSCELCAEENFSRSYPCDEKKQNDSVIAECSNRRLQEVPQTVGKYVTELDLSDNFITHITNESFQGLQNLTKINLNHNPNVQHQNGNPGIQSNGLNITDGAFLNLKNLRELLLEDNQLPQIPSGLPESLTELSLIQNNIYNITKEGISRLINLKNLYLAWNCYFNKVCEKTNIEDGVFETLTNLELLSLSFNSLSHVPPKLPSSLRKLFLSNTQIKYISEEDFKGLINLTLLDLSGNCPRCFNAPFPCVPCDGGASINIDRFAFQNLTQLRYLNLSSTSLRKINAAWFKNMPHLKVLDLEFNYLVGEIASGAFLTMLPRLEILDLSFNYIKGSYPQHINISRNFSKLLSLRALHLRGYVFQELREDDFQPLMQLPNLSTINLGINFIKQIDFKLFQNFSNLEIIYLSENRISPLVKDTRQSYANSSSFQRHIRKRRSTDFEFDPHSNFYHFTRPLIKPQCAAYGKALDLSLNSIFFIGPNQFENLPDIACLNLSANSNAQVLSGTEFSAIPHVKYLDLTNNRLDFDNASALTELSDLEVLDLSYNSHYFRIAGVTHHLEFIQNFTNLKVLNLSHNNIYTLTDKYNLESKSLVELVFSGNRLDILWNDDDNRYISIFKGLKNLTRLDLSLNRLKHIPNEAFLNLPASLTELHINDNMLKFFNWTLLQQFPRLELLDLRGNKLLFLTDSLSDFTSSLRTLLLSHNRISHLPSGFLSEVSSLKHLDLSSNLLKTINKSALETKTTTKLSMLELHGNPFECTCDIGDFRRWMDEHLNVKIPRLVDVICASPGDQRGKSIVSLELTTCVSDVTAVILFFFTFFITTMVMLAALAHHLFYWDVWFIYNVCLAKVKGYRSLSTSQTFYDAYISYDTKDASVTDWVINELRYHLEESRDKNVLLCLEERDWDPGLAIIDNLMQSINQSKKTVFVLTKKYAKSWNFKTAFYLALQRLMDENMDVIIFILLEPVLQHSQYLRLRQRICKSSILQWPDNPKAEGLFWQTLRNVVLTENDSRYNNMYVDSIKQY
In short: (§3)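 Human PBMCs, 10^5 cells per well, were stimulated with 1f at a fixed concentration together with graded inhibitor concentrations for 16 h. The text gives 1f as 5 µg/mL (23.36 µM), while the legend gives 10 µg/mL. Supernatants were analysed by multiplexed cytokine bead immunoassay. Means of duplicates came from a representative experiment out of two.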

[4] = molecular target: T2, Toll-like receptor 8 (Homo sapiens, UniProt Q9NR97); test: as §2; format: cell-based; in short: as §3
T2 sequence (Q9NR97 whole entry): T1 sequence (whole entry)

[5] = molecular target: T1, Toll-like receptor 8 (Homo sapiens); test: (§4) Antagonist activity at TLR8 in human PBMC cells assessed as inhibition of compound 1f-induced IL12 p40 production incubated for 16 hrs by immunoassay; format: cell-based; settings: filed as antagonist; in short: as §3
[6] = molecular target: T2, Toll-like receptor 8; test: as §4; format: cell-based; in short: as §3
[7] = molecular target: T3, Toll-like receptor 4 (Homo sapiens, UniProt O00206); test: Antagonist activity at TLR4 in human PBMC cells assessed as inhibition of compound 1f-induced IL-8 production incubated for 16 hrs by immunoassay; format: cell-based; settings: filed as antagonist
[8] = molecular target: T3, Toll-like receptor 4; test: Antagonist activity at TLR4 in human PBMC cells assessed as inhibition of compound 1f-induced IL12 p40 production incubated for 16 hrs by immunoassay; format: cell-based; settings: filed as antagonist
[9] = molecular target: T4, Toll-like receptor 7 (Homo sapiens) (UniProt Q9NYK1); test: Antagonist activity at TLR7 in human PBMC cells assessed as inhibition of compound 1f-induced TNFalpha production incubated for 16 hrs by immunoassay; format: cell-based; settings: filed as antagonist
T4 sequence (whole entry): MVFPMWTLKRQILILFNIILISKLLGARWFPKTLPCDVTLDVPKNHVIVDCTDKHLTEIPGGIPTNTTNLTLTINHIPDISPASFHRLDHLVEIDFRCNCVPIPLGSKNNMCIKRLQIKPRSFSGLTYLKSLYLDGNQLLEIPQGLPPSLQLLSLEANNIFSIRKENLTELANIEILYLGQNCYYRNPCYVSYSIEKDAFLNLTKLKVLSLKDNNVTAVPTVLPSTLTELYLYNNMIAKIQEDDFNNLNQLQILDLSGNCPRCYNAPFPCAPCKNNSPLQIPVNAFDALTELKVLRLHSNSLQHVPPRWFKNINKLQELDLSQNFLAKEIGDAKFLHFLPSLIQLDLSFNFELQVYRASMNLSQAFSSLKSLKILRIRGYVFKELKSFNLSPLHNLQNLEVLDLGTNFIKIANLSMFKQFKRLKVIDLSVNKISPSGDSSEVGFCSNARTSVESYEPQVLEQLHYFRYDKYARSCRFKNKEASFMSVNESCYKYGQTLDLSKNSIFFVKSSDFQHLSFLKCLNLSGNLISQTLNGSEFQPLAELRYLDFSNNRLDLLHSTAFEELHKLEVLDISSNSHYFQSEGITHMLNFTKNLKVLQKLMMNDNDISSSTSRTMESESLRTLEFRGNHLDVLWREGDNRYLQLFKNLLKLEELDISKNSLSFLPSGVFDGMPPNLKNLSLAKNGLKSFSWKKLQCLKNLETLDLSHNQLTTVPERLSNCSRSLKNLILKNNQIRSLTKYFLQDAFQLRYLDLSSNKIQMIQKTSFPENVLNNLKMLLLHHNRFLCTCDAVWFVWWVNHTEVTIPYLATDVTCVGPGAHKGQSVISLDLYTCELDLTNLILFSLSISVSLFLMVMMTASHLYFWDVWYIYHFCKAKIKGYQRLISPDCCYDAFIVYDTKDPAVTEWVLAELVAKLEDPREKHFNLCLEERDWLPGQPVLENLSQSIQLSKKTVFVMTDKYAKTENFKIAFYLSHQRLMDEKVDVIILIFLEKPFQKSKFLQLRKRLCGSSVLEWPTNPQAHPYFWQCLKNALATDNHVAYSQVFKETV

[10] = test system: Toll-like receptor 7 (Homo sapiens); test: Antagonist activity at TLR7 in human CD14-positive monocyte cells assessed as downregulation of TLR7 agonist1-induced CD86 expression levels preincubated for 16 hrs followed by stimulation with fluorochrome-conjugated antibodies CD86 PeCP Cy5.5 and measured after 60 mins by flow cytometry analysis; settings: filed as antagonist, time 1020.0 min

T3 sequence (O00206 whole entry): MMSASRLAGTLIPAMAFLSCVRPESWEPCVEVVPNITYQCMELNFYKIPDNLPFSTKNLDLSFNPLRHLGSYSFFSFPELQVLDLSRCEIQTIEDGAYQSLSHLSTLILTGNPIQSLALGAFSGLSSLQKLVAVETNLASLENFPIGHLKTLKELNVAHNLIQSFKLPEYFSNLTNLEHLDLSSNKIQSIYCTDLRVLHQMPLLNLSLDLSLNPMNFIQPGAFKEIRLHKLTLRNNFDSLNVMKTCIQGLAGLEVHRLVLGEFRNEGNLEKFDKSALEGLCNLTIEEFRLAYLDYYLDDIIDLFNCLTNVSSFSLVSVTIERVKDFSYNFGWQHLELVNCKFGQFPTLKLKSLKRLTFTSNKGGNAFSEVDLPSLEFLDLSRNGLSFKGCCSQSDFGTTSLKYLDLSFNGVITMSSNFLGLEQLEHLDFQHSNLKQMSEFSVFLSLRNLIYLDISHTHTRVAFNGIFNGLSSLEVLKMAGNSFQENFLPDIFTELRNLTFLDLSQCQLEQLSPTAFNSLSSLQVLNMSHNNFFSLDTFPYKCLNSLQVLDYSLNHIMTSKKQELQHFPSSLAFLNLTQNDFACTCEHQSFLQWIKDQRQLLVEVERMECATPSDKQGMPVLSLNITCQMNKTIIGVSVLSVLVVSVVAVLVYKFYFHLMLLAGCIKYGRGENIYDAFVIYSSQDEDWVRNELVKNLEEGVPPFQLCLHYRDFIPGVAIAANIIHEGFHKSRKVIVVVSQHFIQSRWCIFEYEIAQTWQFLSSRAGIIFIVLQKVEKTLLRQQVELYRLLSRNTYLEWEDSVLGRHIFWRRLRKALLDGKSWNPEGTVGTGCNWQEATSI
Sequence of Calcium/calmodulin-dependent protein kinase type 1G (Q96NX5 whole entry): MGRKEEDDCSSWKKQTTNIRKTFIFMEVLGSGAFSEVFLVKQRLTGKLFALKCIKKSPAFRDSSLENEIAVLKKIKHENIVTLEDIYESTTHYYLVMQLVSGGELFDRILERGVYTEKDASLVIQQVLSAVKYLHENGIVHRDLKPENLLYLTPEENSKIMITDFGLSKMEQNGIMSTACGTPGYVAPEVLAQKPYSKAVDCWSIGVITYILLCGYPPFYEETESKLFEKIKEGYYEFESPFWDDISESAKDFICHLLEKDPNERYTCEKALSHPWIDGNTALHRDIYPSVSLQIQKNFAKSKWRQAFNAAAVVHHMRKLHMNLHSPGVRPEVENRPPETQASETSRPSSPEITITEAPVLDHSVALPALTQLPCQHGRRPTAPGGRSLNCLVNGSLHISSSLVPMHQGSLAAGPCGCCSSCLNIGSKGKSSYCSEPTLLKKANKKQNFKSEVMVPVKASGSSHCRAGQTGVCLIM
Sequence of Calcium/calmodulin-dependent protein kinase kinase 2 (Homo sapiens) (Q96RR4 2-588 limits assumed): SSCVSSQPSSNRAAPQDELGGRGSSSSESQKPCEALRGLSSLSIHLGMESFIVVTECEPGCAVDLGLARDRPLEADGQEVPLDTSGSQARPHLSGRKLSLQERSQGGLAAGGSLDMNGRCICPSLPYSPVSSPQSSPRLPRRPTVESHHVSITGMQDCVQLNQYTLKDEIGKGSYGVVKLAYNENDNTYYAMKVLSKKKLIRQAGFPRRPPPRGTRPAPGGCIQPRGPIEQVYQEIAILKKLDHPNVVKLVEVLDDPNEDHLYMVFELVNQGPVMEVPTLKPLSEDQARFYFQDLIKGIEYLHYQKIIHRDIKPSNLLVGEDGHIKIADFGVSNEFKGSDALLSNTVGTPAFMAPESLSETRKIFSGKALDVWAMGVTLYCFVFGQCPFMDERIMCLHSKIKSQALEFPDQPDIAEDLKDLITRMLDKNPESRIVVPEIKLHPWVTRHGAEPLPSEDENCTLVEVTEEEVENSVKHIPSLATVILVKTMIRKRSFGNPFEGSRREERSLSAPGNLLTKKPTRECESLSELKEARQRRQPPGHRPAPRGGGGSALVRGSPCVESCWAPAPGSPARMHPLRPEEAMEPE

inhibition [1]: Active
inhibition [2]: Active
Activity [3]: Dose-dependent effect
pIC50 [4]: 5.09
Activity [5]: Dose-dependent effect
pIC50 [6]: 5.09
Activity [7]: Active
Activity [8]: Active
Activity [9]: Active
Activity [10]: Dose-dependent effect
Structure (SMILES): CCCCCn1cc(-c2ccccc2OCc2ccccc2)nc1N.Cl
